Experimental data: ChEMBL document CHEMBL2380272, “Biological evaluation of bisbenzaldehydes against four Mycobacterium species” (Eur J Med Chem, 2013)
In brackets after ≈: the same amount, converted by molar mass.

Experiments:
[1] = Toxicity in recombinant Salmonella typhimurium TA104 expressing luxabcd genes under transcriptional control of constitutive pr1 promoter assessed as concentration required to reduce cell viability measured every 5 mins for 4 hrs by vitotox assay in presence of S9 fraction; format: organism-based; conditions: salmonella enterica subsp. enterica serovar typhimurium; read-out: Activity
Summary of the method: (§1)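 Cytox strain TA104 pr1 (constitutive promoter driving lux), run alongside the genox strain. Grown in poor LB at 36 °C for 16 h, diluted 125-fold and shaken 1 h, then diluted 10-fold, with or without aroclor-rat S9. Luminescence read at 30 °C every 5 min over 4 h; a drop in light signal indicates reduced viability. Top concentration 10 µM.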

[2] = Selectivity index, ratio of NI50 for human HepG2/C3A cells to MIC50 for Mycobacterium tuberculosis H37Rv ATCC 27294; format: functional
[3] = tested on: Mycobacterium tuberculosis; assay: Antimycobacterial activity against Mycobacterium tuberculosis H37Rv ATCC 27294 assessed as growth inhibition at 10 uM after 6 days by luciferase reporter gene assay relative to control; format: functional; conditions: H37Rv ATCC 27294, 144 h, read-out: GI
Summary of the method: (§2)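 Luminescent M. tb H37Rv (hsp60-driven luciferase) in 7H9 + 10% FCS was seeded at 50 000 RLU/mL. Compounds were tested at 10, 1 and 0.1 µM from 10 mM DMSO stocks. After 6 days, luminescence was read with 1% n-decanal. Growth inhibition (%) was expressed against untreated culture, with triplicates.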

[4] = Potency index, ratio of MIC50 for Mycobacterium avium subsp. avium ATCC 15769 to MIC50 for Mycobacterium bovis AN5; format: functional
Salmonella typhimurium [5] = assay: Genotoxicity in recombinant Salmonella typhimurium TA104 expressing Vibrio fisheri luxabcd genes under transcriptional control of recN2-4 promoter assessed as concentration required to cause DNA damage measured every 5 mins for 4 hrs by vitotox assay in absence of S9 fraction; format: toxicity, organism-based; conditions: salmonella enterica subsp. enterica serovar typhimurium
Summary of the method: (§3)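 VITOTOX genox strain TA104 recN2-4 (recN promoter driving lux). Grown 16 h at 36 °C in poor LB, diluted 125-fold and shaken 1 h, then diluted 10-fold; rat aroclor S9 added for +S9 runs. Incubated at 30 °C with light read every 5 min for 4 h. Signal/noise = exposed over unexposed light. Highest concentration tested 10 µM.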

[6] = tested on: Mycobacterium avium subsp. paratuberculosis; assay: Antimycobacterial activity against Mycobacterium avium subsp. paratuberculosis ATCC 19698 assessed as growth inhibition after 6 days by luciferase reporter gene assay; format: functional; conditions: ATCC 19698, 144 h
Summary of the method: (§4)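 Mycobacteria carrying the pSMT1 luciferase reporter plasmid. Compounds came from 10 mM DMSO stocks and were serially diluted in 7H9 + 10% FCS. Thawed bacteria were filtered, recovered 1 h at 37 °C, then added at 50 000 RLU/mL. After 6 days of culture, light was read for 10 s after adding 1% n-decanal. Triplicates were run, and MIC50 was the concentration giving 50% growth inhibition.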

[7] = Cytotoxicity against human HepG2/C3A cells assessed as cell viability at 120 uM after 24 hrs by neutral red uptake assay relative to control; format: cell-based; conditions: read-out: Activity
Summary of the method: (§5)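 C3A cells grown in DMEM + 10% FCS, 40 000 cells/well, recovered overnight at 37 °C, 5% CO2. Exposed 24 h to serial dilutions in DMEM + 10% FCS from 18 mM DMSO stocks, DMSO limited to 1%. Neutral red added for 3 h, cells washed, dye extracted with ethanol/acetic acid (50%/1%), OD read at 540 nm with 620 nm reference. Viability expressed as % of untreated cells.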

Salmonella typhimurium [8] = assay: Toxicity in recombinant Salmonella typhimurium TA104 expressing luxabcd genes under transcriptional control of constitutive pr1 promoter assessed as concentration required to reduce cell viability measured every 5 mins for 4 hrs by vitotox assay in absence of S9 fraction; format: organism-based; conditions: salmonella enterica subsp. enterica serovar typhimurium; summary of the method: as §1
[9] = Potency index, ratio of MIC50 for Mycobacterium avium subsp. paratuberculosis ATCC 19698 to MIC50 for Mycobacterium bovis AN5; format: functional
[10] = Genotoxicity in human HepG2/C3A cells assessed as DNA fragmentation at 10 uM after 24 hrs by alkaline comet assay (reference value: 6.65%); format: toxicity, cell-based
Summary of the method: (§6)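 Alkaline comet assay. C3A cells, 40,000/well, recovered overnight, then exposed 24 h at 37 °C, 5% CO2 to 0.1–10 µM final, diluted in DMEM + 10% FCS from 1 mM DMSO stock. Cells embedded in low-melting agarose, lysed 1 h, denatured 40 min at pH > 13, electrophoresed 20 min at 300 mA, about 17 °C. Gel red stain, % tail DNA scored by fluorescence microscopy. EMS 0.5 and 0.75 mM as positive control. Mann–Whitney U test.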

[11] = Genotoxicity in human HepG2/C3A cells assessed as DNA fragmentation at 3 uM after 24 hrs by alkaline comet assay (reference value: 6.65%); format: toxicity, cell-based; summary of the method: as §6
Salmonella typhimurium [12] = assay: Genotoxicity in recombinant Salmonella typhimurium TA104 expressing Vibrio fisheri luxabcd genes under transcriptional control of recN2-4 promoter assessed as concentration required to cause DNA damage measured every 5 mins for 4 hrs by vitotox assay in presence of S9 fraction; format: toxicity, organism-based; conditions: salmonella enterica subsp. enterica serovar typhimurium, s9, 4 h; summary of the method: as §3
[13] = tested on: Mycobacterium tuberculosis; assay: Antimycobacterial activity against Mycobacterium tuberculosis H37Rv ATCC 27294 assessed as growth inhibition after 6 days by luciferase reporter gene assay; format: functional; conditions: H37Rv ATCC 27294, 144 h; summary of the method: as §4
[14] = tested on: Mycobacterium tuberculosis; assay: Antimycobacterial activity against Mycobacterium tuberculosis H37Rv infected in mouse J774.A1 cells at 1 MOI assessed as intracellular bacterial growth inhibition at 10 uM after 1 hr by luciferase reporter gene assay relative to control; format: functional; conditions: J774.A1, 1 h, read-out: GI
Mycobacterium ulcerans = assay: Antimycobacterial activity against Mycobacterium ulcerans 1615 assessed as growth inhibition after 6 days by luciferase reporter gene assay; format: functional; conditions: Mycobacterium ulcerans, 1615, 144 h
Summary of the method: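 M. ulcerans 1615 carrying pSMT1 luciferase reporter plasmid, stock grown as surface pellicle on Sauton medium, cultured at 32 °C. Serial compound dilutions in 7H9 + 10% FCS from 10 mM DMSO stocks, tested in triplicate. Filtered bacteria added at 50 000 RLU/mL. After 6 days, wells collected and washed with PBS, 1% n-decanal in ethanol added, light read over 10 s. MIC50 = concentration giving 50% inhibition versus untreated.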

[15] = tested on: Mycobacterium tuberculosis; assay: Antimycobacterial activity against Mycobacterium tuberculosis H37Rv infected in mouse J774.A1 cells at 1 MOI assessed as intracellular bacterial growth inhibition at 1 uM after 1 hr by luciferase reporter gene assay relative to control; format: functional; conditions: J774.A1, 1 h, read-out: GI
[16] = Genotoxicity in human HepG2/C3A cells assessed as DNA fragmentation at 0.1 uM after 24 hrs by alkaline comet assay (reference value: 6.65%); format: toxicity, cell-based; summary of the method: as §6
[17] = Genotoxicity in human HepG2/C3A cells assessed as DNA fragmentation at 0.3 uM after 24 hrs by alkaline comet assay (reference value: 6.65%); format: toxicity, cell-based; summary of the method: as §6
[18] = tested on: Mycobacterium tuberculosis; assay: Antimycobacterial activity against Mycobacterium tuberculosis H37Rv ATCC 27294 assessed as growth inhibition at 0.1 uM after 6 days by luciferase reporter gene assay relative to control; format: functional; conditions: H37Rv ATCC 27294, 144 h, read-out: GI; summary of the method: as §2
[19] = Antimycobacterial activity against Mycobacterium avium subsp. avium ATCC 15769 assessed as growth inhibition after 6 days by luciferase reporter gene assay; format: functional; conditions: ATCC 15769, 144 h; summary of the method: as §4
[20] = Genotoxicity in human HepG2/C3A cells assessed as DNA fragmentation at 1 uM after 24 hrs by alkaline comet assay (reference value: 6.65%); format: toxicity, cell-based; summary of the method: as §6
[21] = tested on: Mycobacterium tuberculosis; assay: Antimycobacterial activity against Mycobacterium tuberculosis H37Rv ATCC 27294 assessed as growth inhibition at 1 uM after 6 days by luciferase reporter gene assay relative to control; format: functional; conditions: H37Rv ATCC 27294, 144 h, read-out: GI; summary of the method: as §2
[22] = tested on: Mycobacterium tuberculosis; assay: Antimycobacterial activity against Mycobacterium tuberculosis H37Rv infected in mouse J774.A1 cells at 1 MOI assessed as intracellular bacterial growth inhibition at 0.1 uM after 1 hr by luciferase reporter gene assay relative to control; format: functional; conditions: J774.A1, 1 h, read-out: GI
[23] = Cytotoxicity against human HepG2/C3A cells assessed as cell viability at 60 uM after 24 hrs by neutral red uptake assay relative to control; format: cell-based; conditions: read-out: Activity; summary of the method: as §5
[24] = Cytotoxicity against human HepG2/C3A cells assessed as cell viability at 180 uM after 24 hrs by neutral red uptake assay relative to control; format: cell-based; conditions: read-out: Activity; summary of the method: as §5

Q: For O=Cc1ccc(OCCCCCCCCCCCCOc2ccc(C=O)cc2)cc1, which MCC at 4 h [1] is on record?
A: > 10 µM

Q: And the “Selectivity Index” value [2]?
A: >346.2

Q: And the inhibition of growth at 10 µM [3]?
A: 100%

Q: And the Ratio [4]?
A: 5

Q: And the Activity (Salmonella typhimurium [5])?
A: > 10 µM

Q: What about the MIC50 [6] of the same compound?
A: 4.75 µM (≈ 1.95 µg/mL)

Q: What about the viability at 24 h, 120 µM [7] of the same compound?
A: 89.9%

Q: What about the Activity (Salmonella typhimurium [8]) of the same compound?
A: > 10 µM

Q: And the Ratio [9]?
A: 5

Q: And the Activity [10]?
A: 6.97%

Q: And the Activity [11]?
A: 7.44%

Q: And the Activity (Salmonella typhimurium [12])?
A: > 10 µM

Q: And the MIC50 [13]?
A: 0.52 µM (≈ 0.213 µg/mL)

Q: And the intracellular bacterial growth inhibition at 10 µM [14]?
A: 74%

Q: What about the MIC50 (Mycobacterium ulcerans) of the same compound?
A: 8.21 µM (≈ 3.37 µg/mL)

Q: And the percent inhibition of intracellular bacterial growth at 1 µM [15]?
A: 53.1%

Q: And the Activity [16]?
A: 5.72%

Q: What about the Activity [17] of the same compound?
A: 7.64%

Q: And the inhibition of growth at 0.1 µM [18]?
A: 26%

Q: What about the MIC50 [19] of the same compound?
A: 5.01 µM (≈ 2.06 µg/mL)

Q: And the Activity [20]?
A: 7.62%

Q: What about the inhibition of growth at 1 µM [21] of the same compound?
A: 81%

Q: What about the intracellular bacterial growth inhibition at 0.1 µM [22] of the same compound?
A: 13.5%

Q: What about the viability at 24 h, 60 µM [23] of the same compound?
A: 101%

Q: And the viability at 24 h, 180 µM [24]?
A: 68.1%
